The target in data set [1] is T1, Dihydrofolate reductase (Rattus norvegicus) (UniProt Q920D2).
T1 sequence (whole entry): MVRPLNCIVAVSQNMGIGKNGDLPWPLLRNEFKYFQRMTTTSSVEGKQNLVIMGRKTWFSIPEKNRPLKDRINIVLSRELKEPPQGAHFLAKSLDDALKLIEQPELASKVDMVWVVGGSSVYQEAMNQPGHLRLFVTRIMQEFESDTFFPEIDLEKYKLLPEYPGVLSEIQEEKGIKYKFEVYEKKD
The experiment in a line: Tested for inhibition of dihydrofolate reductase enzyme purified from rat liver at the highest concentration tested. The procedure, abridged:
(§1)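 Enzyme partially purified from rat liver, assayed in phosphate buffer by the Baccanari method. Compound held 5 min with enzyme and buffer at 37 °C before NADPH, then FH2, started the reaction. Percent inhibition of reaction rate recorded at the highest concentration tested.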

The nature of data set [2]: Dissociation constant (pKa). In kind it is physicochemical. The following applies: read-out: Dissociation constant.
A further data set deals with T2, Dihydrofolate reductase (Rattus norvegicus, UniProt Q920D2).
T2 sequence (Q920D2 whole entry): T1 sequence (whole entry)
The experiment in a line: Inhibition of dihydrofolate reductase from rat liver […]. The following applies: read-out: I50. The essentials:
as §1

The target of data set [3] is T3, Dihydrofolate reductase (Escherichia coli) (UniProt P0ABQ4).
T3 sequence (whole entry): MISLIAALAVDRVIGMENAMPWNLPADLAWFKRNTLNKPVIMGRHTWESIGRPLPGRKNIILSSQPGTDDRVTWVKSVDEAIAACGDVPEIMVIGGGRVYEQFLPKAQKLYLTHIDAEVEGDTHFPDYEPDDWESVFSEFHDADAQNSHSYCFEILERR
Nature of the data set: Tested for inhibition of dihydrofolate reductase enzyme purified from Escherichia coli […]. The essentials:
(§2)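 Affinity-column-purified E. coli enzyme in phosphate buffer (Baccanari method). Compound preincubated 5 min with enzyme and buffer at 37 °C. NADPH added, then FH2 to start the reaction. Value is percent inhibition of reaction rate at the highest concentration tested.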

Data set [4] has as its target T1, Dihydrofolate reductase (Rattus norvegicus). Nature of the data set: Tested for inhibition of dihydrofolate reductase enzyme purified from rat liver at a concentration of 1x 10 e6 M. The procedure, abridged:
as §1

In data set [5] the target is T3, Dihydrofolate reductase (Escherichia coli). Nature of the data set: (§3) Tested for inhibition of dihydrofolate reductase enzyme purified from Escherichia coli at a concentration of 1x 10 e6M. The essentials:
as §2

For data set [6] the target is unchanged. The description is as §3. The procedure, abridged: as §2
The source holds these as a separate data set.

For 23 compounds, inhibition, pKa and IC50 results are on record in ChEMBL document CHEMBL1121422, “2,4-Diamino-5-benzylpyrimidines and analogues as antibacterial agents. 3. C-Benzylation of aminopyridines with phenolic Mannich bases. Synthesis of 1- and 3-deaza analogues of trimethoprim” (J Med Chem, 1980).

The structures appear in SMILES notation.

Consider `COc1cc(Cc2ccc(N)nc2N)cc(OC)c1O`, for which the inhibition in data set [1] turned out to be 34%; in data set [3], 0%. Also, the pKa in data set [2] came out at 6.6. In addition, the IC50 at Dihydrofolate reductase is roughly 10 mM.
Regarding `COc1cc(CNc2ccnc(N)c2F)cc(OC)c1O`, the pKa in data set [2] stood at 7.26.
As for `COc1cc(CC2=CC(Cc3cc(OC)c(O)c(OC)c3)C(=O)N=C2N)cc(OC)c1O` (centres undefined), in data set [2], the pKa worked out at 1.51. Further, on Dihydrofolate reductase, the IC50 was 14 mM.
As to `COc1cc(Cc2cnc(N)cc2N)cc(OC)c1OC`, the pKa in data set [2] is 9.03. The compound also showed an inhibition in data set [4] of 7%.
Regarding `Nc1ccnc(N)c1Br`, in data set [2], the pKa was 7.44.
Take `Nc1ncc(Br)c(N)c1Br`: in data set [2], the pKa worked out at 5.5.
In data set [1], `CC(C)c1cc(Cc2cnc(N)cc2N)cc(C(C)C)c1O` showed an inhibition of 36%. Also, the IC50 on Dihydrofolate reductase was roughly 27 mM.
In the case of `COc1cc(Cc2cnc(N)c(F)c2N)cc(OC)c1O`, the inhibition in data set [1] came to 32%. Moreover, the pKa in data set [2] stood at 7.15. The IC50 at Dihydrofolate reductase is roughly 35 mM.
Consider `CCOC(=O)Nc1ccnc(NC(=O)OCC)c1`, for which the pKa in data set [2] was determined as 5.04.
`CCOC(=O)Nc1ccnc(C(N)=O)c1`: the pKa in data set [2] was determined as 3.32.
Consider `COc1cc(CC2C=CC(N)=NC2=O)cc(OC)c1O` (centres undefined), for which the inhibition in data set [1] turned out to be 2.4%; in data set [3], 0%. The pKa in data set [2] was 1.31. For the same compound, the IC50 at Dihydrofolate reductase is roughly 1 mM.
As to `COc1cc(CNc2ccnc(N)c2Br)cc(OC)c1O`, in data set [2], the pKa stood at 7.33.
As to `COc1cc(Cc2cc(Cc3cc(OC)c(O)c(OC)c3)c(N)nc2N)cc(OC)c1O`, the pKa in data set [2] came out at 6.69. Further, the IC50 at Dihydrofolate reductase amounted to 24 mM. In data set [3], this compound displayed an inhibition of 29%.
Turning to `COc1cc(Cc2cnc(N)c(Br)c2N)cc(OC)c1O`, the inhibition in data set [1] came out at 21%; in data set [3], 11%. Further, the pKa in data set [2] worked out at 7.2. In addition, the IC50 at Dihydrofolate reductase was roughly 42 mM.
Consider `Nc1ccnc(N)c1`, for which, in data set [2], the pKa was found to be 9.25.
Consider `COc1cc(CNc2cccc(N)n2)cc(OC)c1O`, for which the inhibition is 29% in data set [5], 25% in data set [6] and 0% in data set [4]. In addition, the pKa in data set [2] worked out at 6.51.
In the case of `Nc1ccncc1` [DALFAMPRIDINE], in data set [2], the pKa turned out to be 9.25.
Same read-out and setting: the same measure for `Nc1cccc(N)n1`: 6.73.
On to `CCc1cc(Cc2cc(Cc3cc(CC)c(O)c(CC)c3)c(N)nc2N)cc(CC)c1O`, for which the inhibition in data set [1] amounted to 19%. For the same compound, the pKa in data set [2] is 6.63. Further, at Dihydrofolate reductase, the IC50 is roughly 1 mM.
As for `COc1cc(Cc2cnc(N)cc2N)cc(OC)c1O`, the inhibition in data set [1] stood at 37%. Moreover, at Dihydrofolate reductase, the IC50 is roughly 10 mM.
In data set [1], `CC(C)c1cc(Cc2cnc(N)c(Br)c2N)cc(C(C)C)c1O` showed an inhibition of 0%. Besides, the IC50 at Dihydrofolate reductase is roughly 23.7 mM.
`CCc1cc(Cc2ccc(N)nc2N)cc(CC)c1O` came in with an inhibition in data set [1] of 26%. The pKa in data set [2] is 6.59. Besides, at Dihydrofolate reductase, the IC50 is roughly 40 mM.
For the compound `COc1cc(Cc2c(N)ccnc2N)cc(OC)c1O`, the IC50 at Dihydrofolate reductase was 41 mM. The compound further yielded an inhibition in data set [3] of 26%.

One may read the inhibition as the change of the read-out against control, counted positive when it falls. The low end stands for a weak effect, the high end for a strong effect.
